Experimental data from paper PMC6511231 (Cell reports, 2018).

Target: T1, mouse LIN28Δ, mouse TUT4 and pre-let-7g (Mus musculus, UniProt Q8K3Y3)
T1 sequence (Q8K3Y3 16-184): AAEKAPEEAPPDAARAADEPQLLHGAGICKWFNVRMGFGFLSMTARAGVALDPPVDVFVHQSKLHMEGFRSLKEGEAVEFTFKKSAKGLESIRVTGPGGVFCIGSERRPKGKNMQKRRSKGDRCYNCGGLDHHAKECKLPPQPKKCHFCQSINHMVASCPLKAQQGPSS
T1 sequence (B2RX14 230-1424 partner): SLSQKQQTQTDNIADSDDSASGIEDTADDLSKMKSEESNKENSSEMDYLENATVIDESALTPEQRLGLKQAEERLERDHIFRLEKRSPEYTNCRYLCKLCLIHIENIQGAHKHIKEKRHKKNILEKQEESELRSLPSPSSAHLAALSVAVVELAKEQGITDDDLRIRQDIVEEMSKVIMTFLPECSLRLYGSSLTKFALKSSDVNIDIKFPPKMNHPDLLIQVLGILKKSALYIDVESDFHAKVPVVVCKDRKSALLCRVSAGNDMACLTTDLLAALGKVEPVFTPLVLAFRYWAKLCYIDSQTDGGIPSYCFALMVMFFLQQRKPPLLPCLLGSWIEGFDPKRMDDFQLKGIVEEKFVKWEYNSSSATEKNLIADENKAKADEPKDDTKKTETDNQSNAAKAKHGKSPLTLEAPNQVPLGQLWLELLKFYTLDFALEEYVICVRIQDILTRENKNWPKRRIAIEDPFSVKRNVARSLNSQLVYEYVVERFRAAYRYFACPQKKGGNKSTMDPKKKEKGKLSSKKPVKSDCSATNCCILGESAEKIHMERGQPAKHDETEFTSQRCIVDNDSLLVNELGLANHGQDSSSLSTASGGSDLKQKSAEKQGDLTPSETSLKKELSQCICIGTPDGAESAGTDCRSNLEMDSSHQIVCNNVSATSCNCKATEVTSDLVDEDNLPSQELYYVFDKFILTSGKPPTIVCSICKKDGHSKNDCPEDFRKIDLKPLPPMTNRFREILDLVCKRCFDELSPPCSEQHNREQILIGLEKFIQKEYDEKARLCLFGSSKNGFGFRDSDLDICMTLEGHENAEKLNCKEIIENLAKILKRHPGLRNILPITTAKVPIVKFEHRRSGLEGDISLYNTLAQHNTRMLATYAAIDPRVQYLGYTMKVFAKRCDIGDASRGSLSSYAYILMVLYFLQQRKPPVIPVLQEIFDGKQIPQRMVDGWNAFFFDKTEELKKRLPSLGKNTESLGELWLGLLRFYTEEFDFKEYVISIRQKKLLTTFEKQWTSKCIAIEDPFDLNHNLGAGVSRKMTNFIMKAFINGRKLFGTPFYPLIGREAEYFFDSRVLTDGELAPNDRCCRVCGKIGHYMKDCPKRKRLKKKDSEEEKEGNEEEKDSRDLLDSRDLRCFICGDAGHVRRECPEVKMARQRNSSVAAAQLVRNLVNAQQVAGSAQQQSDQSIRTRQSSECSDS
Experiment: LIN28-mediated let-7 oligouridylation assay
Format: biochemical
Details: 40 μM compound, 37°C, denaturing PAGE
Procedure, shortened: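 Mouse LIN28A, mouse TUT4 (230–1424) and in vitro-transcribed, T4 PNK-radiolabelled pre-let-7g were incubated with test compound (40 μM screen; 80 μM follow-up) for 40 min at 37°C. Buffer: 20 mM Tris 7.5, 5% glycerol, 6 mM MgCl2, 6 mM DTT, 50 μM ZnCl2, 40 mM KCl, 200 μM UTP. Reactions were stopped with EDTA/SDS/proteinase K (50°C, 30 min) and run on denaturing PAGE. RNA and DMSO served as controls.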

CCOc1cccc2c1N[C@@H](c1ccc(C(=O)O)cc1)[C@H]1CC=C[C@@H]21 [LI71]
Inhibition of LIN28-mediated oligouridylation: completely inhibited
